Screens: PubChem BioAssay, Sanford-Burnham Center for Chemical Genomics
Rows were chosen to be rich in hits. Some 1.8% of all compounds tested hit in one or more screens of this group.
H9c2 TAG inh = reduces triacylglycerol accumulation in H9c2 cells; Nile Red lipid (TAG) fluorescence; cells loaded with 200 µM oleic acid; inhibition, % at 12.5 µM; 0.66% of 230,000 active;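 active = pattern-corrected inhibition of lipid staining of at least 50% with the nuclear-stain viability signal not falling by more than 50%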
Hep lipid drop = hepatic lipid droplet formation modulation; AML12 mouse hepatocytes, oleate lipid droplets, BODIPY imaging; inhibition, % at 6.5 µM; 0.4% of 240,000 active; AID 1656;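 active = lipid droplet intensity inhibited by at least 50%, with more than 500 cells counted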
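Test system: AML12 mouse liver cells; schedule: overnight exposure; technique: high-content imaging of BODIPY-stained droplets and DAPI nuclei; read-out: % inhibition of corrected integrated BODIPY droplet signal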
Gli-Sufu block = antagonists of Gli-Sufu signaling; Sufu-KO-LIGHT fibroblasts, Gli luciferase reporter luminescence; inhibition, % at 5 µM; 0.74% of 340,000 active;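 active = inhibition above about 55%, limit read from the data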
hiPSC survival = hiPSC single-cell survival enhancement. ATPlite luminescence; 100% = ROCK inhibitor wells, 0% = DMSO. survival enhancement, % at 20 µM. 0.044% of 360,000 active; in the data active = survival enhancement above about 18%;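 note: cells exposed to compounds for 16 hours before the ATP read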
697 NFkB inh = inhibitors of the PMA/ionomycin-induced NF-kB reporter in 697 B cells; 697 B-cell NF-kB luciferase reporter, 16 h; inhibition, % at 4 µM; 0.33% of 330,000 active; in the data active = inhibition above about 35%
Jurkat NFkB inh = lowers PMA/ionomycin-induced NF-kB signal in Jurkat cells. PMA/ionomycin-induced NF-kB luciferase reporter, luminescence. inhibition, % at 4 µM. 0.53% of 330,000 active. AID 435003; in the data active = inhibition above about 50%
Numbers stand for hits; - = inactive; ? = inconclusive; . = no result given.

SMILES | H9c2 TAG inh | Hep lipid drop | Gli-Sufu block | hiPSC survival | 697 NFkB inh | Jurkat NFkB inh
O=C(Nc1nnc(-c2cccs2)o1)c1cccc(Oc2ccccc2)c1 | - | . | - | - | - | -
CC1(C)CC(=O)/C(=C\c2cccc([N+](=O)[O-])c2)C(C)(C)N1 | - | - | - | 36 | - | -
COc1ccc(OCC(=O)Nc2ccc3c(c2)nc(CCN2CCCC2)n3C)cc1 | . | - | - | - | - | -
CCOc1cc(C(=O)N(CC)CC(=O)Nc2c(F)cccc2F)ccc1OCC(=O)N1CCCCC1 | - | . | - | - | - | -
Cc1cc2c(NCCc3ccccc3)ncnc2s1 | . | - | . | - | - | -
O=C(NCCC(F)(F)F)C1Cc2c(-c3ccccc3Oc3ccccc3)ccnc2O1 (stereo unspecified) | - | . | . | - | . | .
COc1ccc(C(=O)Nc2cccc(OC)c2)cc1 | . | . | - | - | - | -
Cc1ccc(CNS(=O)(=O)c2ccc(C)s2)cc1 | . | - | - | - | - | -
Cc1ccc(C)c(Cn2nnc(C(=O)Nc3ccc4c(c3)OCCO4)c2N)c1 | - | . | - | - | - | -
O=c1c(Cl)c(Cl)cnn1-c1ccccc1 | 72 | - | - | - | . | .
O=C(CSc1nc2ccccc2[nH]1)c1ccccc1F | . | - | - | - | - | -
O=C(Nc1nc(-c2ccccn2)cs1)c1cccc(-n2cnnn2)c1 | 72.7 | - | - | - | - | -
CN(C)c1ccc(CNc2ncnc3sccc23)cc1 | . | - | 63 | - | - | -
COc1ccc(C(=O)c2no[n+]([O-])c2C(=O)c2ccc(OC)cc2)cc1 | 54 | . | - | - | - | -
COc1ccc(C(=O)NC(=S)NCc2ccco2)cc1 | - | - | - | - | - | -
O=C(Nc1cccc(Cl)c1)c1nc[nH]c1C(=O)NCCN(CCNC(=O)c1[nH]cnc1C(=O)Nc1cccc(Cl)c1)CCNC(=O)c1[nH]cnc1C(=O)Nc1cccc(Cl)c1 | 74.6 | . | - | - | - | -
CNc1cccnc1C=NNC(N)=S | - | . | 84.5 | - | . | .
CC1=NN(c2nc3ccccc3[nH]2)C(=O)C1Cc1ccccc1 (stereo unspecified) | 53.5 | - | - | - | - | -
O=c1[nH]c(NCc2ccccc2)nc2c1CCC2 | - | . | - | - | - | -
CC1(C)c2ssc(=S)c2-c2ccccc2N1C(=O)CSC1=NCCS1 | - | . | - | - | - | -
CCCc1nc2c(=O)n(C)c(=O)nc-2n(C)n1 | - | - | 59 | - | . | .
CC(O)(c1cccc(F)c1)c1nc(-c2ccc(S(C)(=O)=O)cc2)cs1 (stereo unspecified) | - | . | . | - | . | .
Oc1c(N=Nc2ccccn2)ccc2ccccc12 | 70.5 | . | 81.8 | - | - | -
COc1cc(CCC(=O)OCC(=O)Nc2ccc(Br)cc2F)cc(OC)c1OC | . | - | - | - | - | -
CCC(C)(C)c1ccc(OCCCC[n+]2cccc(C)c2)c(C(C)(C)CC)c1 | - | - | 87 | - | . | .
SMILES | H9c2 TAG inh | Hep lipid drop | Gli-Sufu block | hiPSC survival | 697 NFkB inh | Jurkat NFkB inh
CC1CCC(NS(=O)(=O)c2ccc(Cl)nc2)CC1 (stereo unspecified) | - | . | - | - | - | -
CC(C)(C)OC(=O)NCCCCCc1cn([C@@H](CO)C(=O)NCCCCCCCCCCC(=O)N2CCN(C(=O)OC(C)(C)C)CC2)nn1 | - | . | 60.4 | - | - | -
CN(C)S(=O)(=O)c1ccc2c(c1)nc(CCC(=O)NCCc1ccc(Cl)cc1)n2C | . | - | - | - | - | -
COc1ccc(NC(=O)CSc2nc3ccccc3nc2N2CCCC2)cc1 | - | 50 | - | - | - | -
O=C(Nc1cccc(Cl)c1)c1nc[nH]c1C(=O)NCCCCNC(=O)c1[nH]cnc1C(=O)Nc1cccc(Cl)c1 | 65.1 | . | - | - | - | -
CCCc1cc(=O)oc2c3c(cc(OCC(=O)N4CCC(C(=O)O)CC4)c12)OC(C)(C)CC3 | . | . | . | - | . | .
CN(C)Cc1c(C(=O)N/N=C/c2cccc(OCc3c(F)cccc3Cl)c2)nnn1-c1nonc1N | . | - | 67.3 | - | - | -
CN1CCN(c2ccc(-c3ccc4ccccc4n3)cc2)CC1 | - | - | 88 | - | . | .
COc1ccccc1-n1cnnc1SC(C)C(=O)NCC1CCCO1 (stereo unspecified) | - | . | - | - | - | -
C/C(=N\NC(=O)c1nnn(-c2nonc2N)c1C(C)C)c1ccncc1 | . | - | - | - | - | -
COC(=O)c1ccc(C(=O)OC)c(NC(=O)CSc2cccc[n+]2[O-])c1 | . | . | - | 22 | - | -
CC(C)c1ccc(OCC(=O)NCCO)cc1 | . | - | - | - | - | -
O=C(CN1CCCC1)Nc1ccc(-c2nc3cc(NC(=O)CN4CCCC4)ccc3o2)cc1 | 51.8 | - | - | - | - | -
O=C(Nc1nc(-c2ccccn2)cs1)c1ccc(Br)s1 | - | - | 82.4 | - | - | -
NC(=Nc1nc(-c2ccccn2)cc2ccccc12)c1ccccn1 | - | . | 86.5 | - | . | .
Cc1cc(NC(=O)COC(=O)CCNS(=O)(=O)c2ccccc2)n(-c2ccccc2)n1 | - | . | - | - | - | -
Cc1nn(-c2ccccc2)c(C)c1/C=N/NC(=O)c1cc(-c2ccccc2)n[nH]1 | 56 | ? | - | - | - | -
CCCCCCCCCC[n+]1cccc2c3ccccc3ccc21 | - | - | 89 | - | . | .
Cc1nc2scc(C)n2c(=O)c1S(=O)(=O)Nc1ccc(N2CCOCC2)c(Cl)c1 | . | - | 71 | - | - | -
Cc1ccc(-n2nc3ccc(NC(=O)c4ccco4)cc3n2)cc1 | . | - | - | - | - | -
O=C(NC1CCCCC1)C1c2ccccc2OCC(=O)N1Cc1cccnc1 (stereo unspecified) | . | . | . | - | . | .
N#Cc1c(N)[nH]c2ccc(Sc3ccccc3)cc12 | 54.4 | . | - | - | . | .
COc1ccccc1CNC(=O)C1=CCN(S(=O)(=O)c2ccc(C)cc2)CC1 | - | - | - | - | - | -
CCSc1cnn(-c2ccccc2)c(=O)c1Cl | - | . | - | 37 | - | -
O=C(Nc1ccon1)c1cc2c(s1)CCCCCC2 | . | - | - | - | - | -
COc1c(OC(C)=O)c(=O)n2c3ccccc3c3ccnc1c32 | . | . | - | - | - | -
CCCCCCCC[n+]1cccc2c3ccccc3ccc21 | - | - | 90 | - | - | -
